ChEMBL document CHEMBL1143582, “Discovery of the alpha7 nicotinic acetylcholine receptor agonists. (R)-3'-(5-Chlorothiophen-2-yl)spiro-1-azabicyclo[2.2.2]octane-3,5'-[1',3']oxazolidin-2'-one as a novel, potent, selective, and orally bioavailable ligand” (J Med Chem, 2005)

Legend:
[1] = target: T1, Neuronal acetylcholine receptor subunit alpha-7 (Rattus norvegicus, UniProt Q05941); assay: (§1) Inhibition of [125I]alpha-bungarotoxin binding to rat nicotinic acetylcholine receptor alpha7
[2] = target: T1, Neuronal acetylcholine receptor subunit alpha-7; assay: as §1; remark: listed apart in the source
Method in brief: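 Membranes from Wistar rat hippocampus made by sucrose homogenisation and differential centrifugation, then resuspended in 118 mM NaCl, 4.8 mM KCl, 2.5 mM CaCl2, 1.2 mM MgCl2, 20 mM Na-HEPES pH 7.5. Incubated with [125I]-α-bungarotoxin plus compounds, 37 °C, 3 h. Bound label collected by filtration. Nonspecific binding defined with 100 µM (−)-nicotine.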

[3] = Brain permeability is determined by ratio of concentration of compound in brain to that of in plasma (CB/CP) 2 hrs after oral dosing of 10.0 mg/kg (N=3); type: ADME, organism-based; set-up: dose 10 mg/kg, route oral; details: rat, read-out: Permeability
Method in brief: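 Rats (N=3) given a single 10 mg/kg oral dose. Brain and plasma concentrations measured 2 h after dosing, and the brain/plasma ratio (CB/CP) calculated. Reported as mean ± SD.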

[4] = target: Neuronal acetylcholine receptor; alpha4/beta2 (Rattus norvegicus, UniProt P09483+P12390); assay: Inhibition of [3H]cytisine binding to nicotinic acetylcholine receptor alpha4-beta2 from rat cerebral cortex; type: tissue-based
Method in brief: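 Wistar rat cerebral cortex membranes in 120 mM NaCl, 2.5 mM KCl, 1 mM CaCl2, 1 mM MgCl2, 50 mM Tris-HCl pH 7.4. Incubated with [3H]cytisine plus compounds, 4 °C, 75 min. Filtered and counted by liquid scintillation. Nonspecific binding defined with 100 µM (−)-nicotine.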

[5] = Inhibition of [125I]alpha-bungarotoxin binding to nicotinic acetylcholine receptor […]-delta-gamma from BC3H1 cells; type: cell-based, Mus musculus; details: bc3h-1
Method in brief: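 BC3H1 muscle cells grown in DMEM with 4 mM L-glutamine and 20% FBS. Membranes from confluent cells washed in HEPES-buffered saline, pH 7.5. Incubated with [125I]-α-bungarotoxin plus compounds, 37 °C, 3 h, then filtered. Nonspecific binding defined with […].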

[6] = Half-life of plasma concentration after intravenous dosing of 1 mg/kg in rats (N=4); details: rat
[7] = Oral bioavailability of compound after peroral dosing of 10.0 mg/kg in rats (N=4); type: ADME, organism-based; details: rat, in vivo, read-out: BA
[8] = Area under plasma concentration time curve 24 hours after peroral dosing of 10.0 mg/kg (AUC) in rats (N=4); type: ADME, organism-based; set-up: dose 10 mg/kg, route oral; details: rat, po
Method in brief: (§2)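 Rats (N=4) given a single oral dose; plasma sampled over 24 h. AUC0-24h estimated from the plasma concentration-time curve and Cmax taken as the peak plasma level. Reported as mean ± SD.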

[9] = Maximum plasma concentration after peroral dosing of 10.0 mg/kg in rats (N=4); type: ADME, organism-based; set-up: dose 10 mg/kg, route oral; details: rat, po; method in brief: as §2
[10] = Area under plasma concentration time curve 24 hours after peroral dosing of 1.0 mg/kg (AUC) in rats (N=4); type: ADME, organism-based; set-up: dose 1 mg/kg, route oral; details: rat, po; method in brief: as §2
[11] = Maximum plasma concentration after peroral dosing of 1.0 mg/kg in rats (N=4); type: ADME, organism-based; set-up: dose 1 mg/kg, route oral; details: rat, po; method in brief: as §2
[12] = Oral bioavailability of compound after peroral dosing of 1.0 mg/kg in rats (N=4); type: ADME, organism-based; details: rat, in vivo, read-out: BA
[13] = Brain permeability is determined by ratio of concentration of compound in brain to that of in plasma (CB/CP) 1 hr after subcutaneous dosing of 1.0 mg/kg (N=3); type: ADME, organism-based; set-up: dose 1 mg/kg, route subcutaneous; details: rat, sc, read-out: Permeability
Method in brief: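 Rats (N=3) given a single 1 mg/kg sc dose. Brain and plasma concentrations measured 1 h later, and the brain/plasma ratio (CB/CP) calculated. Reported as mean ± SD.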

T1 sequence (Q05941 whole entry): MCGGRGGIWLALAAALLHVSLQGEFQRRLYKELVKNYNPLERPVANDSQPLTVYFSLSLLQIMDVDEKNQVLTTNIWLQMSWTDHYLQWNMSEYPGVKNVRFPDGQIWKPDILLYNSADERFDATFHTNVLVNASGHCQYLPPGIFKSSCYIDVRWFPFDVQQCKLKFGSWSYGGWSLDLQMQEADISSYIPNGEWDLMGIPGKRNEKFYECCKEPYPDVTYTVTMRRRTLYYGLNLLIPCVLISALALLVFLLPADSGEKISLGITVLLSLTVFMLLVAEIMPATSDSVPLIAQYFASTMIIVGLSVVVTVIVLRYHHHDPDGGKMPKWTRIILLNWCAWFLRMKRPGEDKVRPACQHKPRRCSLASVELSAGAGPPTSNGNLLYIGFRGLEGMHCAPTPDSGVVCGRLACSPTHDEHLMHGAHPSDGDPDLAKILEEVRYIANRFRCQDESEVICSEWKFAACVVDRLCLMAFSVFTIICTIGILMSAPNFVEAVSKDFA
Sequence of Neuronal acetylcholine receptor; alpha4/beta2 (P09483 whole entry): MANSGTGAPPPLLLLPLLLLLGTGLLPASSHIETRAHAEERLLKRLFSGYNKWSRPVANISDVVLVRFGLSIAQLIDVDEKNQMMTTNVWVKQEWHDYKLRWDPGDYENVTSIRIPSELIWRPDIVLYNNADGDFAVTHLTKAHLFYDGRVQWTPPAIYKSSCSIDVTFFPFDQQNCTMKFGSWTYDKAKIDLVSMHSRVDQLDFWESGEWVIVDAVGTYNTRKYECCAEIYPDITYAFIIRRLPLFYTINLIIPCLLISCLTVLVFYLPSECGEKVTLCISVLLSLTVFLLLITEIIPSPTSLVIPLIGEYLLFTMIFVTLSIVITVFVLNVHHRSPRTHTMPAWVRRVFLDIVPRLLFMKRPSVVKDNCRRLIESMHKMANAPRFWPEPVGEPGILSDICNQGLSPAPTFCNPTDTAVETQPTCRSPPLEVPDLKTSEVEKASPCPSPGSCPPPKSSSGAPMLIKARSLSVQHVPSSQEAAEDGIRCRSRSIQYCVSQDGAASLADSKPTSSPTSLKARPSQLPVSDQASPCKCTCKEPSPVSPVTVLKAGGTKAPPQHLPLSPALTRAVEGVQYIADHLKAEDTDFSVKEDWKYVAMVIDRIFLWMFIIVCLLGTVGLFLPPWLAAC
Sequence of Neuronal acetylcholine receptor; alpha4/beta2 (P12390 whole entry): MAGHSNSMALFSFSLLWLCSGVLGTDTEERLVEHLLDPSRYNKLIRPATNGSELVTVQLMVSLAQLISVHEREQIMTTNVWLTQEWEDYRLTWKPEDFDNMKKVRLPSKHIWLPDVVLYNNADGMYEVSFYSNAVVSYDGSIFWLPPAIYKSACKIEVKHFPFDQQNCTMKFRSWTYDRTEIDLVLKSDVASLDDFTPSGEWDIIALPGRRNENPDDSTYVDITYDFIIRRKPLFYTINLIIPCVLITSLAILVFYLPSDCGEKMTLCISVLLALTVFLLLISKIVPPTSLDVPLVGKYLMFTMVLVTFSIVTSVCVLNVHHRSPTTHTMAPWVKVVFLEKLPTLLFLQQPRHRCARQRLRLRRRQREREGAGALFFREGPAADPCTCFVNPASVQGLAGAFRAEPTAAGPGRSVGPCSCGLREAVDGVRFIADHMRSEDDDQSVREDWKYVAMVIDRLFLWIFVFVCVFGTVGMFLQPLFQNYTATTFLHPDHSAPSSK

| SMILES | Ki [1] [nM] | IC50 [2] [nM] | also measured |
| --- | --- | --- | --- |
| CC(C)c1ccc(N2C[C@@]3(CN4CCC3CC4)OC2=O)s1 | 65 |  |  |
| c1ccc2sc(CO[C@@H]3CN4CCC3CC4)cc2c1 | 13 |  |  |
| CC(O)c1ccc(N2C[C@@]3(CN4CCC3CC4)OC2=O)s1 (stereo partly specified) | 145 |  |  |
| Cc1ccc(N2C[C@@]3(CN4CCC3CC4)OC2=O)s1 | 12 |  |  |
| Cc1csc(N2C[C@@]3(CN4CCC3CC4)OC2=O)c1 |  | > 1000 |  |
| O=C1O[C@]2(CN3CCC2CC3)CN1c1cccs1 | 80 |  |  |
| Cc1ccsc1N1C[C@@]2(CN3CCC2CC3)OC1=O |  | > 1000 |  |
| COc1ccc(/C=C2\CCCN=C2c2cccnc2)c(OC)c1 [GTS-21] | 220 |  | Kp at 2 h [3]: < 0.3; Ki [4]: 84 nM; IC50 [5]: > 10000 nM; half-life [6]: 28.2 min; bioavailability [7]: 14%; AUC at 24 h [8]: 453 ng·h/mL; Cmax [9]: 138 ng/mL |
| O=C1O[C@]2(CN3CCC2CC3)CN1c1ccc(Cl)s1 | 9 |  | AUC at 24 h [10]: 224 ng·h/mL; Kp at 2 h [3]: 59; Ki [4]: 1800 nM; IC50 [5]: > 10000 nM; bioavailability [7]: 108%; AUC at 24 h [8]: 4640 ng·h/mL; Cmax [9]: 997 ng/mL; Cmax [11]: 56 ng/mL; bioavailability [12]: 52% |
| O=C1O[C@]2(CN3CCC2CC3)CN1c1ccc2ccccc2c1 | 31 |  |  |
| O=C1NC[C@@]2(CN3CCC2CC3)O1 |  |  | Kp at 1 h [13]: 0.76; IC50 [5]: > 10000 nM; bioavailability [7]: 103%; AUC at 24 h [8]: 5390 ng·h/mL; Cmax [9]: 1580 ng/mL |
| CC(=O)c1ccc(N2C[C@@]3(CN4CCC3CC4)OC2=O)s1 | 190 |  |  |
| O=C1O[C@]2(CN3CCC2CC3)CN1c1ccsc1 |  | > 1000 |  |
| CCc1ccc(N2C[C@@]3(CN4CCC3CC4)OC2=O)s1 | 21 |  |  |
| O=C1O[C@]2(CN3CCC2CC3)CN1c1ccccn1 |  | > 1000 |  |
| N#Cc1ccc(N2C[C@@]3(CN4CCC3CC4)OC2=O)s1 | 85 |  |  |
| O=C(CC1CN2CCC1CC2)c1cc2ccccc2s1 (single isomer, unassigned; (+)) | 65 |  |  |
| Cc1cc(N2C[C@@]3(CN4CCC3CC4)OC2=O)sc1C |  | > 1000 |  |
| O=C1O[C@]2(CN3CCC2CC3)CN1c1cc2ccccc2o1 | 370 |  |  |
| O=C1O[C@@]2(CN3CCC2CC3)CN1c1ccc2ccccc2c1 | 205 |  |  |
| O=C1O[C@]2(CN3CCC2CC3)CN1c1cc2ccccc2s1 | 75 |  |  |
| O=C1OC2(CN3CCC2CC3)CN1c1ccccc1 (stereo unspecified) |  | > 1000 |  |
| O=C1O[C@]2(CN3CCC2CC3)CN1c1ccc(Br)s1 | 4 |  |  |
| O=C1O[C@]2(CN3CCC2CC3)CN1c1nc2ccccc2o1 |  | > 1000 |  |
| O=C1O[C@]2(CN3CCC2CC3)CN1c1nc2ccccc2s1 | 430 |  |  |
| O=C1O[C@@]2(CN3CCC2CC3)CN1c1cc2ccccc2s1 |  | > 1000 |  |
